Measurements published in PubChem BioAssay AID624022 (Broad Institute, 2012).
pIC50: −log10 of the molar value.

Biological target: Scavenger receptor class B member 1 (Mus musculus) (UniProt Q61009)
Assay: blockers of [3H]CE-HDL uptake via mouse SR-BI – cell-based, wild-type CHO mSR-BI, scintillation, powder samples, orthogonal assay for SR-BI HDL uptake inhibitor project, dose response (AID 624022)
Settings: CHO mSR-BI cells
Summary of the method: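 Signal: scintillation counting; Material: mSR-BI CHO cells lacking LDLR; Schedule: 1 h pretreatment plus 2 h uptake at 37 °C; Also added: [3H]cholesteryl ester-HDL.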

Sequence of Scavenger receptor class B member 1 (Mus musculus) (Q61009 whole entry, looked up): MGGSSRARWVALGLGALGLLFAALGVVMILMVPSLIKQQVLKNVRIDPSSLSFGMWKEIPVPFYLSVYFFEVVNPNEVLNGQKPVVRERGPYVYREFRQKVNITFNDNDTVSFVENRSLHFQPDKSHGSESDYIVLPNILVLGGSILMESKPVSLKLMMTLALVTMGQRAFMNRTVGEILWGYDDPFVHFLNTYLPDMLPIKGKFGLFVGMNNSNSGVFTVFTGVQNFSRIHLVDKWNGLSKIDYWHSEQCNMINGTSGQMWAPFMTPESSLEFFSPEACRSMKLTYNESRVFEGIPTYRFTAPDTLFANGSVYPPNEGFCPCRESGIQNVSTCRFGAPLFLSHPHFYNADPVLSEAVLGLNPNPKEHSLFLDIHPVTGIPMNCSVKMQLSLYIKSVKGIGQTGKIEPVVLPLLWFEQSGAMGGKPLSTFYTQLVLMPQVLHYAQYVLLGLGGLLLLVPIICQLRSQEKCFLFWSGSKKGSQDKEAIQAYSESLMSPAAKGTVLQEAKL

pIC50: 6.30
Structure (SMILES): CC(C)NC(=O)Nc1ccc2c(c1)C(=O)N([C@H](C)CO)C[C@@H](C)[C@H](CN(C)S(=O)(=O)c1ccc(Cl)cc1)O2
